hiPSC survival: hiPSC single-cell survival enhancement; survival enhancement, % at 20 µM; ATPlite luminescence; 100% = ROCK inhibitor wells, 0% = DMSO; actives 0.044% (n = 360,000); in the data active = survival enhancement above about 18%;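 note: cells exposed to compounds for 16 hours before the ATP read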
UPR XBP1 act: activators of adaptive arm of unfolded protein response (XBP1) | CHO-XBP1 luciferase reporter, IRE1-XBP1 UPR activation, luminescence; percent of tunicamycin response, DMSO as zero | activation, % at 20 µM | actives 0.33% (n = 330,000) | AID 463104;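 active = versus positive control, 20 µM dose yields 30% or more activation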;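 note: 100% = tunicamycin at 10 µg/mL and 0% = DMSO only wells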
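Material: IRE1-XBP1 luciferase reporter CHO line / Quantity: one thousand reporter cells per well / Buffer or medium: F12 with 10% serum / Compound: 20 µM single concentration, DMSO 1% / Times: 6 h treatment, 37 °C / Detection: Steady-Glo luciferase glow luminescence, 10 min after reagent addition / Benchmarks: tunicamycin high, DMSO low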
UPR CHOP act: apoptotic UPR (CHOP) activation; activation, % at 10 µM; actives 0.34% (n = 330,000); CHO-CHOP luciferase reporter, luminescence; percent of tunicamycin response over DMSO baseline;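 active = at 10 µM dose, activation of 40% or more, normalized to positive control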;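 note: 100% = tunicamycin at 10 µg/mL and 0% = DMSO alone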
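Assay system: CHO-CHOP cells, stable luciferase reporter of PERK-eIF2a-CHOP signalling / Buffer or medium: F12 plus 10% serum / Compound dosing: one dose, 10 µM in 0.5% DMSO / Times: 6 h compound treatment, 37 °C / Technique: luciferase luminescence / Read-out: % reporter activation, DMSO baseline versus tunicamycin full activation / Benchmarks: tunicamycin and DMSO controls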
Cardio protect: protects H9c2 cardiomyocytes from peroxide injury | H2O2 injury protection, ATPLite, 2 h | protection from H2O2 cell death, % at 20 µM | AID 588492 | actives 0.63% (n = 360,000);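 active = compounds giving at least 50% protection of heart cells from peroxide-induced death in the single-dose screen, raw or plate-pattern-corrected value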;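 note: 0% = DMSO wells with peroxide and 100% = DMSO wells without peroxide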
CHOP inh: CHOP inhibition in unfolded protein response | AID 2732 | inhibition, % at 10 µM | CHO-K1 CHOP-promoter luciferase, tunicamycin-induced, 15-18 h | actives 3.8% (n = 220,000);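 active = compounds that reduced the stress-induced luciferase reporter signal by more than about 70% of percent inhibition, limit read from the data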;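 note: 0% = tunicamycin plus vehicle and 100% = wells without tunicamycin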
Numbers without * were called inactive; . = not tested or not shown. The sample as a whole holds a higher share of hits than the screen did.

SMILES	hiPSC survival	UPR XBP1 act	UPR CHOP act	Cardio protect	CHOP inh
CC1CC(C)CN(c2ccc(-n3cnnn3)cc2[N+](=O)[O-])C1 (stereo not given)	3	0	0	-2	74*
Nc1nc(Cl)nc2c1ncn2[C@@H]1O[C@H](COP(=O)(O)OP(=O)(O)OP(=O)(O)O)[C@H](O)C1O (stereo not given in full)	.	.	.	.	3
O=C(CCCSc1nc2sc3c(c2c(=O)[nH]1)CCC3)NCCO	6	-5	0	88*	-9
Clc1ccc2nc(-c3ccc(Br)s3)cn2c1	-3	-3	-5	-14	75*
CCOC(=O)c1[nH]c(C)c(C(=O)OCC)c1C	1	8	2	-7	-3
O=C(Nc1cc(C(F)(F)F)ccc1N1CCOCC1)c1ccccc1F	2	2	-2	-9	67
O=C(c1cc(COc2ccc(F)cc2F)on1)N1CCN(C2CCCC2)C(=O)C1	1	-3	0	-4	.
Cc1ccc(S(=O)(=O)N/N=C\c2cccnc2)cc1	-2	2	0	6	31
Fc1ccccc1COc1cccc(/C=N/n2cnnc2)c1	4	-2	-2	-5	72*
Cc1csc(NC(=O)CSc2nnc(C)s2)n1	-4	1	1	24	6
O=C(O)c1cc(S(=O)(=O)NCC2COc3ccccc3O2)ccc1Cl (stereo not given)	1	0	1	10	.
CCN1CCN(C(c2cccs2)C(C)NS(=O)(=O)c2ccc(F)cc2)CC1 (stereo not given)	-3	-4	0	7	73*
CCOC(=O)[C@]12CCC=C1N(Cc1ccco1)C(=O)[C@H](CC(=O)N1CCCC1)C2	1	.	.	.	.
COC(=O)C1(C)CCCC2(C)c3cc(OC)ccc3C(=O)C(Br)C12 (stereo not given)	-2	.	.	-11	.
C=CCOc1ccccc1CNc1ccccc1C	-1	-3	0	-6	70*
CC(C)C#Cc1cnc2c(c1)C(=O)N([C@H](C)CO)C[C@@H](C)[C@H](CN(C)C(=O)Nc1ccccc1F)O2	2	.	.	-11	.
COc1c(O)cccc1/C=N/NC(=O)Cn1ccnc1C	0	-3	1	57*	28
COC(=O)N/N=C/c1cc(Cl)cc(Cl)c1OCc1ccccc1	-2	-2	3	12	74*
Cc1ccccc1NC(=O)c1ccc([N+](=O)[O-])o1	-2	0	2	-19	66
O=C(N/N=C\c1cc(Cl)ccc1O)c1ccc(S(=O)(=O)N2CCCCC2)cc1	-2	3	-2	63*	81*
C=CCn1c(O)c(N=NC(=S)Nc2ccc(OC)cc2)c2ccccc21	-1	.	.	56*	6
COc1cccc(C(=O)c2sc(NC(C)C)nc2N)c1	-2	-4	-3	-11	91*
COc1ccc(S(=O)(=O)N(C)C[C@H]2Oc3c(cccc3N(C)C)C(=O)N([C@H](C)CO)C[C@@H]2C)cc1	-1	0	1	0	.
CC(=O)c1ccc(-c2cnc3c(NC=O)cc(-c4cccc(C(=O)N(C)C)c4)cn23)cc1	-3	.	.	76*	.
O=C(CNC(=O)c1ccc(F)cc1)N/N=C/c1cc(Br)ccc1OC(=O)/C=C/c1ccco1	-1	1	0	80*	49
SMILES	hiPSC survival	UPR XBP1 act	UPR CHOP act	Cardio protect	CHOP inh
O=C(O)c1cccc2c1C(=O)c1ccc(-c3ccc(OC(F)(F)F)cc3)cc1S2(=O)=O	1	-1	1	-1	.
CCOC(=O)c1c(NC(=O)COc2cccc3c2CCN(CC)C3=O)sc2c1CCC2	-1	1	-2	6	78*
Cc1ccccc1N(C(=O)c1snc(C(N)=O)c1N)C(C(=O)NCc1ccccc1)c1ccc(O)cc1 (stereo not given)	0	4	2	51*	.
CCNC(=S)N/N=C/c1ccc(OCCOc2ccccc2C)cc1	-2	3	-2	-6	85*
CCOC(=O)C(=Cc1ccc(N(C)C)cc1)C(=O)c1ccccc1	0	.	.	-4	.
Cc1ccc(-n2nc(C)c3c(C)c(CCC(=O)NCc4ccco4)c(C)nc32)cc1	1	-3	-1	-8	70*
COc1ccc(S(=O)(=O)Nc2cccc3c2O[C@H](CN(C)C(=O)Nc2ccc4c(c2)OCO4)[C@@H](C)CN([C@H](C)CO)C3=O)cc1	-1	-2	0	7	.
Cc1ccc2c(c1)SC1=NC(c3ccccc3)(C(F)(F)F)NC(=O)N12 (stereo not given)	.	-1	-1	.	70*
CC(C)NC(=O)C1(C)CCN1C(=O)c1ccccc1 (stereo not given)	2	.	.	0	.
CCN1CCN(C(=O)CCc2nc3ccccc3c(=O)[nH]2)CC1	-1	0	-2	50	-2
Cc1cc(NC(=O)CSc2nc(C(C)C)nc3sc(C)c(C)c23)no1	-1	10	0	-7	85*
CCCCNC(=O)CCc1c(C)nc2c(c(C)nn2-c2ccccc2)c1C	1	-3	-1	1	.
O=C(Oc1c(Cl)cc(Cl)c2cccnc12)c1cccc([N+](=O)[O-])c1	1	7	0	-6	97*
COc1ccccc1N/C(N)=N/c1nc(CSc2nc3ccccc3s2)cc(=O)[nH]1	.	2	6	.	94*
CC(C)c1ccc(S(=O)(=O)/N=C2/C=C(Sc3ncn[nH]3)C(=O)c3ccccc32)cc1	-2	.	.	-21	81*
O=C(Nc1ccccc1)c1nn(-c2ccccc2)c(=O)cc1C(F)(F)F	6	0	-1	-16	73*
CCN(CC)S(=O)(=O)c1ccc(N2CCCCC2)c(NC(=O)/C(C#N)=C/c2ccc(OC)cc2)c1	0	-1	1	-1	13
CCOc1ccc2[nH]c(=O)c(CN(Cc3ccco3)Cc3nnnn3Cc3ccccc3)cc2c1	0	0	4	13	0
CC(C)C[C@H](NC(=O)c1nc[nH]c1C(=O)NCC(=O)OCc1ccccc1)C(=O)OCc1ccccc1	0	-4	0	-1	.
Cc1c(NC(=O)c2ccc3c(c2)OCO3)cccc1-c1nc2ccccc2o1	-1	-2	1	-6	-8
C=CCN(CC=C)S(=O)(=O)c1ccc(F)cc1	1	-2	2	5	79*
Cc1cc(C)c2nc(NC(=O)[C@@H](NC(=O)c3cccc(S(=O)(=O)N4CCOCC4)c3)C(C)C)sc2c1	-1	4	3	-4	93*
CCN(C)C1CN(Cc2cn(Cc3ccc(Cl)cc3)nn2)S(=O)(=O)C1 (stereo not given)	-1	.	.	.	.
CCOC(=O)c1c(NC(=O)CN(CC)CC)sc2c1CCN(C(=O)OCC)C2	4	0	0	-6	75*
CCOc1cc(/C=C(/C#N)c2nc3ccccc3[nH]2)ccc1Oc1ccc([N+](=O)[O-])cn1	-1	0	10	-11	66
Cc1ccc(CSc2nnc(-c3ccc(NS(=O)(=O)c4ccccc4)cc3)o2)cc1	-2	-4	2	-8	71*
CCCCc1nn(-c2cc(Cl)ccc2OC)c2c1C(=O)CC(C)(C)C2	0	-2	4	-25	81*
CCOC(=O)c1c(C(F)(F)C(F)(F)C(F)(F)C(F)(F)F)n[nH]c1C	-2	-1	0	-12	82*
CN1CCN(CC(O)c2ccccc2)CC1 (stereo not given)	.	-3	1	.	80*

Assay outcomes deposited in PubChem BioAssay by several laboratories.
